From ChEMBL document CHEMBL4152387, “Discovery of a Potent Grp94 Selective Inhibitor with Anti-Inflammatory Efficacy in a Mouse Model of Ulcerative Colitis” (J Med Chem, 2018)
Calls of active or inactive are those of the source. No cut-off for these calls is given here.

Experiments:
[1] = species: Canis lupus familiaris; experiment: Binding affinity to dog His-tagged biotinylated GRP94 N41 deletion mutant (69 to 337 residues) expressed in Escherichia coli BL21star (DE3) assessed as dissociation constant by biolayer interferometry
Summary of the method: (§1)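 His-tagged Grp94N biotinylated at one molar ratio in PBS pH 7.4, dialysed overnight, loaded at 400 nM on streptavidin biosensors after 10 min prewetting in PBS, 0.05% BSA, 0.01% Tween-20. Four compound concentrations in this buffer tested; binding recorded at 30 °C by biolayer interferometry.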

[2] = biological target: T1, Endoplasmin (Homo sapiens, UniProt P14625); experiment: Inhibition of GRP94 in human PANC1 cells assessed as down-regulation of integrin alphaL levels after 36 hrs by Western blot analysis; type: cell-based
T1 sequence (P14625 whole entry): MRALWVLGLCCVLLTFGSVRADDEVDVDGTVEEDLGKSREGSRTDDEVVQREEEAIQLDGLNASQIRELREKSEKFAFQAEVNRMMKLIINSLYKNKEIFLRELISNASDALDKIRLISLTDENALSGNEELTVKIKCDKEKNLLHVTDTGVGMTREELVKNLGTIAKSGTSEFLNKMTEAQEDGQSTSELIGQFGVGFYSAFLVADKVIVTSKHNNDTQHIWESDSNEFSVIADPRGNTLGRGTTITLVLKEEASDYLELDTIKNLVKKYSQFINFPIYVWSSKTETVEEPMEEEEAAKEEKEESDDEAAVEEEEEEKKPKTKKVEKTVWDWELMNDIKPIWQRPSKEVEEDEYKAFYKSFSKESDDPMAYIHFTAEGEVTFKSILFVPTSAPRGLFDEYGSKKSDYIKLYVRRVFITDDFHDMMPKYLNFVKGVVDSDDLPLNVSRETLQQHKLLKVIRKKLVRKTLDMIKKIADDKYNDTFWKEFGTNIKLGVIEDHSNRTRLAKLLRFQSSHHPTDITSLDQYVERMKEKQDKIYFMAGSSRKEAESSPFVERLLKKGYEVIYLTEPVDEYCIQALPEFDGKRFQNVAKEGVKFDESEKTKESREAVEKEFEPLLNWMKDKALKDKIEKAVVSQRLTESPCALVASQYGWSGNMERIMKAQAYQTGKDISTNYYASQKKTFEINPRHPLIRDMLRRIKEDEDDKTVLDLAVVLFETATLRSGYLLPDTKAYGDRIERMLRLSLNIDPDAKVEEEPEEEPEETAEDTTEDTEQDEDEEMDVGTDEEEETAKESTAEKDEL
Summary of the method: (§2)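 Panc-1 cells treated 36 h at indicated concentrations; cell surface protein extracted with a membrane-fractionation kit; Western blot for integrin α2 and αL with β-actin loading control, infrared fluorescent secondary detection.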

[3] = tested on: Mus musculus; experiment: In-vivo inhibition of HSP90/HSP70 pathway in C57BL/6 mouse model of DSS-induced ulcerative colitis assessed as effect on Akt expression in colonic tissues at 10 to 30 mg/kg, ip qd co-administrated with DSS measured on day 7 post dose; type: organism-based
Summary of the method: (§3)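 DSS colitis in male C57BL/6 mice (3% DSS, 7 days, ip qd 10 or 30 mg/kg, vehicle controls); colons flash-frozen at day 7, homogenized in lysis buffer with protease/phosphatase inhibitors. Equal protein by BCA run on SDS-PAGE, PVDF, 1% BSA block, primary antibodies 37 °C 1 h then 4 °C overnight, DyLight 800 secondary, infrared scan; β-actin loading control.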

[4] = biological target: T1, Endoplasmin; experiment: Inhibition of GRP94 in human PANC1 cells assessed as down-regulation of integrin alpha2 levels after 36 hrs by Western blot analysis; type: cell-based; summary of the method: as §2
[5] = tested on: Mus musculus; experiment: Anti-inflammatory activity in C57BL/6 mouse model of DSS-induced ulcerative colitis assessed mortality at 30 mg/kg, ip qd co-administrated with DSS measured on day 7 post dose; type: functional, organism-based
Summary of the method: (§4)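 Male C57BL/6 mice (20−22 g), randomized, n = 8 per group; 3% DSS (36−50 KD) in drinking water for 7 days, with compound given ip once daily alongside; normal and disease controls received vehicle. Deaths counted at day 7.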

[6] = tested on: Mus musculus; experiment: Subacute toxicity in C57BL/6 mouse assessed as effect on lung at 30 to 90 mg/kg, ip qd for 2 weeks by hematoxylin and eosin staining analysis; type: organism-based; settings: in vivo, 336 h
[7] = tested on: Mus musculus; experiment: Anti-inflammatory activity in ip dosed C57BL/6 mouse model of DSS-induced ulcerative colitis assessed reduction in IL6 levels in colonic tissues co-administrated once daily with DSS measured on day 7 post dose by ELISA; type: functional, organism-based
Summary of the method: (§5)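 DSS colitis in male C57BL/6 mice (3% DSS in water, 7 days, ip qd co-dosing, vehicle controls). Serum and colons taken at sacrifice on day 7; colon homogenate supernatants and serum assayed for mouse TNFα and IL-6 by ELISA kits; n = 5 samples per group.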

[8] = tested on: Mus musculus; experiment: Anti-inflammatory activity in C57BL/6 mouse model of DSS-induced ulcerative colitis assessed reduction in TLR9 expression in colonic tissues at 10 to 30 mg/kg, ip qd co-administrated with DSS measured on day 7 post dose; type: functional, organism-based; summary of the method: as §3
[9] = tested on: Mus musculus; experiment: Anti-inflammatory activity in C57BL/6 mouse model of DSS-induced ulcerative colitis assessed reduction in p65 expression in colonic tissues at 10 to 30 mg/kg, ip qd co-administrated with DSS measured on day 7 post dose; type: functional, organism-based; summary of the method: as §3
[10] = tested on: Mus musculus; experiment: Anti-inflammatory activity in C57BL/6 mouse model of DSS-induced ulcerative colitis assessed reduction in body weight loss at 10 to 30 mg/kg, ip qd co-administrated with DSS measured until day 7 post dose; type: functional, organism-based
Summary of the method: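 Male C57BL/6 mice (20−22 g), n = 8 per group, 3% DSS in drinking water for 7 days with ip qd dosing at 10 or 30 mg/kg; vehicle for normal and disease controls. Body weight, stool consistency and rectal bleeding recorded daily; DAI scored from weight loss, stool consistency and stool blood.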

[11] = biological target: T2, Heat shock protein HSP 90-alpha (Homo sapiens, UniProt P07900); experiment: Inhibition of HSP90alpha in human PANC1 cells assessed as up-regulation of Hsp70 at 1 to 5 uM after 36 hrs by Western blot analysis; type: cell-based
Summary of the method: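 Panc-1 cells treated 36 h; total protein lysate with protease/phosphatase inhibitors; equal protein by BCA on SDS-PAGE, PVDF, Western blot for Hsp70 and Akt, β-actin loading control; AT13387 reference.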

[12] = tested on: Mus musculus; experiment: Subacute toxicity in C57BL/6 mouse assessed as effect on liver at 30 to 90 mg/kg, ip qd for 2 weeks by hematoxylin and eosin staining analysis; type: organism-based; settings: in vivo, 336 h
[13] = tested on: Mus musculus; experiment: Subacute toxicity in C57BL/6 mouse assessed as body weight loss at 30 to 90 mg/kg, ip qd for 2 weeks measured every other day; type: organism-based; settings: in vivo, 336 h
[14] = tested on: Mus musculus; experiment: Subacute toxicity in C57BL/6 mouse assessed as effect on spleen at 30 to 90 mg/kg, ip qd for 2 weeks by hematoxylin and eosin staining analysis; type: organism-based; settings: in vivo, 336 h
[15] = biological target: T2, Heat shock protein HSP 90-alpha; experiment: Binding affinity to human His-tagged HSP90alpha N-terminal domain (1 to 236 residues) expressed in Escherichia coli BL21star (DE3) association constant by biolayer interferometry; settings: read-out: K
Summary of the method: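 Biotinylated His-tagged N-terminal protein, labelled in PBS pH 7.4 at one molar ratio with excess biotin removed by overnight dialysis, was loaded at 400 nM final onto streptavidin biosensors pre-wetted 10 min in kinetics buffer (PBS, 0.05% BSA, 0.01% Tween-20). Four compound concentrations in kinetics buffer were then tested for binding, with all data collected at 30 °C.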

[16] = tested on: Mus musculus; experiment: Subacute toxicity in C57BL/6 mouse assessed as effect on kidneys at 30 to 90 mg/kg, ip qd for 2 weeks by hematoxylin and eosin staining analysis; type: organism-based; settings: in vivo, 336 h
[17] = tested on: Mus musculus; experiment: Anti-inflammatory activity in ip dosed C57BL/6 mouse model of DSS-induced ulcerative colitis assessed reduction in IL6 levels in serum co-administrated once daily with DSS measured on day 7 post dose by ELISA; type: functional, organism-based; summary of the method: as §5
[18] = species: Canis lupus familiaris; experiment: Binding affinity to dog GST-tagged GRP94 N41 deletion mutant (69 to 337 residues) expressed in Escherichia coli BL21star (DE3) at 40 uM by NMR based CPMG assay
[19] = tested on: Mus musculus; experiment: Anti-inflammatory activity in C57BL/6 mouse model of DSS-induced ulcerative colitis assessed reduction in colon shortening at 10 to 30 mg/kg, ip qd co-administrated with DSS measured on day 7 post dose; type: functional, organism-based
Summary of the method: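 Male C57BL/6 mice (20−22 g), n = 8 per group, 3% DSS in drinking water 7 days plus ip qd dosing at 10 or 30 mg/kg; vehicle controls. Sacrificed at day 7, colons collected; colon length measured and H&E-stained colon sections examined.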

[20] = tested on: Mus musculus; experiment: Anti-inflammatory activity in C57BL/6 mouse model of DSS-induced ulcerative colitis assessed mortality at 10 mg/kg, ip qd co-administrated with DSS measured on day 7 post dose; type: functional, organism-based; summary of the method: as §4
[21] = Binding affinity to dog His-tagged biotinylated GRP94 N41 deletion mutant (69 to 337 residues) expressed in Escherichia coli BL21star (DE3) by biolayer interferometry; parameters: species or system Canis lupus familiaris; summary of the method: as §1

CC(C)c1ccc(-c2ccc(N[C@H]3CC[C@H](O)CC3)c(C(N)=O)c2)cc1
K [1]: 1.25 ×10⁻² /s | inhibition [2]: Dose-dependent effect | Activity [3]: Non-Toxic | inhibition [4]: Dose-dependent effect | Activity [5]: Active | Activity [6]: Non-Toxic | Activity [7]: Dose-dependent effect | Activity [8]: Active | Activity [9]: Active | Activity [10]: Active | inhibition (INH) [11]: Not Active | Activity [12]: Non-Toxic | Activity [13]: Non-Toxic | Activity [14]: Non-Toxic | kon [15]: 1680 M⁻¹ s⁻¹ | Activity [16]: Non-Toxic | Activity [17]: Dose-dependent effect | Activity [18]: Active | Activity [19]: inactive | Activity [20]: inactive | Kd [21]: 19.6 nM
